Reference: ChEMBL document CHEMBL1129542, “trans-2-Aryl-N,N-dipropylcyclopropylamines: synthesis and interactions with 5-HT(1A) receptors” (J Med Chem, 1996)

Key:
[1] = target: T1, 5-hydroxytryptamine receptor 1A (Rattus norvegicus, UniProt P19327); assay: In vitro binding affinity of compound towards 5-hydroxytryptamine 1A receptor was determined using [3H]8-OH-DPAT as radioligand; range=16-20
T1 sequence (P19327 whole entry): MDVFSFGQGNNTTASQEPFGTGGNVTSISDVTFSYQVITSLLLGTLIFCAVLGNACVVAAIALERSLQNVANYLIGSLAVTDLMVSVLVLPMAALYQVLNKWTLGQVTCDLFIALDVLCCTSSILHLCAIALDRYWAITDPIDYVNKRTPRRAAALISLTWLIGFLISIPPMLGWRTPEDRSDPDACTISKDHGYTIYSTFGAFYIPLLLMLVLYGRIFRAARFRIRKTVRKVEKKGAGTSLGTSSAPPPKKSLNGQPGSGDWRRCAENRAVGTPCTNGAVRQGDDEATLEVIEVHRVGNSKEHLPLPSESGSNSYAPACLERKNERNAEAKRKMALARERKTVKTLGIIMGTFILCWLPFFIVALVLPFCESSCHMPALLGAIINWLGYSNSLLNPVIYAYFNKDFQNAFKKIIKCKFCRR
Summary of the method: (§1)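 Rat (male Sprague–Dawley) cortex plus hippocampus membranes, washed twice in 50 mM Tris-HCl with 4.0 mM CaCl2 and 5.7 mM ascorbate, pH 7.5, pretreated with 10 μM pargyline. Competition against 2 nM [3H]-8-OH-DPAT with 1–300 nM compound, 5 mg/mL tissue, 37 °C for 10 min, then filtration. Nonspecific binding defined with 10 μM 5-HT. […] Range derived from the standard error of the estimate.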

[2] = target: T1, 5-hydroxytryptamine receptor 1A; assay: In vitro binding affinity of compound towards 5-hydroxytryptamine 1A receptor was determined using [3H]8-OH-DPAT as radioligand; range=160-430; summary of the method: as §1
[3] = target: T1, 5-hydroxytryptamine receptor 1A; assay: In vitro binding affinity of compound towards 5-hydroxytryptamine 1A receptor was determined using [3H]8-OH-DPAT as radioligand; range=710-980; summary of the method: as §1
[4] = target: T1, 5-hydroxytryptamine receptor 1A; assay: In vitro binding affinity of compound towards 5-hydroxytryptamine 1A receptor was determined using [3H]8-OH-DPAT as radioligand; range=12-14; summary of the method: as §1
[5] = target: T1, 5-hydroxytryptamine receptor 1A; assay: In vitro binding affinity of compound towards 5-hydroxytryptamine 1A receptor was determined using [3H]8-OH-DPAT as radioligand; range=78-140; summary of the method: as §1
[6] = target: T1, 5-hydroxytryptamine receptor 1A; assay: In vitro binding affinity of compound towards 5-hydroxytryptamine 1A receptor was determined using [3H]8-OH-DPAT as radioligand; range=85-130; summary of the method: as §1
[7] = target: T1, 5-hydroxytryptamine receptor 1A; assay: In vitro binding affinity of compound towards 5-hydroxytryptamine 1A receptor was determined using [3H]8-OH-DPAT as radioligand; summary of the method: as §1
[8] = target: T1, 5-hydroxytryptamine receptor 1A; assay: In vitro binding affinity of compound towards 5-hydroxytryptamine 1A receptor was determined using [3H]-8-OH-DPAT as radioligand; range=39-87; summary of the method: as §1
[9] = target: T1, 5-hydroxytryptamine receptor 1A; assay: In vitro binding affinity of compound towards 5-hydroxytryptamine 1A receptor was determined using [3H]-8-OH-DPAT as radioligand; range=21-28; summary of the method: as §1
[10] = target: T1, 5-hydroxytryptamine receptor 1A; assay: In vitro binding affinity of compound towards 5-hydroxytryptamine 1A receptor was determined using [3H]8-OH-DPAT as radioligand; range=20-23; summary of the method: as §1
[11] = target: T1, 5-hydroxytryptamine receptor 1A; assay: In vitro binding affinity of compound towards 5-hydroxytryptamine 1A receptor was determined using [3H]8-OH-DPAT as radioligand; range=184-503; summary of the method: as §1
[12] = target: T1, 5-hydroxytryptamine receptor 1A; assay: In vitro binding affinity of compound towards 5-hydroxytryptamine 1A receptor was determined using [3H]8-OH-DPAT as radioligand; range=19-23
[13] = target: T1, 5-hydroxytryptamine receptor 1A; assay: In vitro binding affinity of compound towards 5-hydroxytryptamine 1A receptor was determined using [3H]-8-OH-DPAT as radioligand; range=48-77; summary of the method: as §1
[14] = target: T1, 5-hydroxytryptamine receptor 1A; assay: In vitro binding affinity of compound towards 5-hydroxytryptamine 1A receptor was determined using [3H]8-OH-DPAT as radioligand; range=89-280; summary of the method: as §1
[15] = target: T1, 5-hydroxytryptamine receptor 1A; assay: In vitro binding affinity of compound towards 5-hydroxytryptamine 1A receptor was determined using [3H]8-OH-DPAT as radioligand; range=2.7-3.6; summary of the method: as §1
[16] = target: T1, 5-hydroxytryptamine receptor 1A; assay: In vitro binding affinity of compound towards 5-hydroxytryptamine 1A receptor was determined using [3H]8-OH-DPAT as radioligand; range=63-95; summary of the method: as §1
[17] = target: T1, 5-hydroxytryptamine receptor 1A; assay: In vitro binding affinity of compound towards 5-hydroxytryptamine 1A receptor was determined using [3H]8-OH-DPAT as radioligand; range=174-224; summary of the method: as §1

Molecule `CCCN(CCC)[C@@H]1C[C@H]1c1ccccc1OC` has a Ki [1] of 17 nM.
In the case of `CCCN(CCC)[C@H]1C[C@@H]1c1ccccc1OC`, the Ki [2] is reported as 230 nM.
`CCCN(CCC)[C@H]1C[C@@H]1c1cccs1` showed a Ki [3] of 820 nM.
For `CCCN(CCC)[C@@H]1C[C@H]1c1cccs1`, the Ki [4] was 11 nM.
`CCCN(CCC)C1CC1c1cccs1` (stereo not given) was tested, and the Ki [4] was 13 nM.
In the case of `CCCN(CCC)C1CC1c1cc(F)ccc1O` (stereo not given), the Ki [5] is reported as 99 nM.
`CCCN(CCC)C1CC1c1cccc(F)c1` (stereo not given) showed a Ki [6] of 100 nM.
In the case of `CCCN(CCC)C1CC1c1cc2ccccc2s1` (stereo not given), the Ki [7] is reported as greater than 1000 nM.
For `CCCN(CCC)[C@@H]1C[C@H]1c1cc(F)ccc1OC`, the Ki [8] was 60 nM.
In the case of `CCCN(CCC)C1CC1c1ccccc1` (stereo not given), the Ki [9] is reported as 24 nM.
In the case of `CCCN(CCC)C1CC1c1ccccc1Br` (stereo not given), the Ki [10] is reported as 22 nM.
`CCCN(CCC)[C@H]1C[C@@H]1c1cc(F)ccc1O` was tested, and the Ki [11] was 348 nM.
In the case of `CCCN(CCC)C1CC1c1ccsc1` (stereo not given), the Ki [12] is reported as 21 nM.
In the case of `CCCN(CCC)C1CC1c1ccccc1F` (stereo not given), the Ki [13] is reported as 59 nM.
Molecule `CCCN(CCC)C1CC1c1ccccc1C(F)(F)F` (stereo not given) has a Ki [7] greater than 1000 nM.
In the case of `CCCN(CCC)C1CC1c1cccc(Cl)c1Cl` (stereo not given), the Ki [7] is reported as greater than 300 nM.
Work on `CCCN(CCC)C1CC1c1cc(F)ccc1OC` (stereo not given) yielded a Ki [14] of 140 nM.
`CCCN(CCC)[C@@H]1C[C@H]1c1cc(F)ccc1O` gave a Ki [15] of 3.2 nM.
In the case of `CCCN(CCC)C1CC1c1ccc(F)cc1` (stereo not given), the Ki [16] is reported as 76 nM.
In the case of `CCCN(CCC)[C@H]1C[C@@H]1c1cc(F)ccc1OC`, the Ki [17] is reported as 199 nM.
